Laboratory results reported in ChEMBL document CHEMBL1137481, “Discovery of platelet-type 12-human lipoxygenase selective inhibitors by high-throughput screening of structurally diverse libraries” (Bioorg Med Chem, 2007).

Legend:
[1] = biological target: T1, Polyunsaturated fatty acid lipoxygenase ALOX12 (Homo sapiens, UniProt P18054); experiment: Inhibition of human 12-hLO
T1 sequence (P18054 whole entry): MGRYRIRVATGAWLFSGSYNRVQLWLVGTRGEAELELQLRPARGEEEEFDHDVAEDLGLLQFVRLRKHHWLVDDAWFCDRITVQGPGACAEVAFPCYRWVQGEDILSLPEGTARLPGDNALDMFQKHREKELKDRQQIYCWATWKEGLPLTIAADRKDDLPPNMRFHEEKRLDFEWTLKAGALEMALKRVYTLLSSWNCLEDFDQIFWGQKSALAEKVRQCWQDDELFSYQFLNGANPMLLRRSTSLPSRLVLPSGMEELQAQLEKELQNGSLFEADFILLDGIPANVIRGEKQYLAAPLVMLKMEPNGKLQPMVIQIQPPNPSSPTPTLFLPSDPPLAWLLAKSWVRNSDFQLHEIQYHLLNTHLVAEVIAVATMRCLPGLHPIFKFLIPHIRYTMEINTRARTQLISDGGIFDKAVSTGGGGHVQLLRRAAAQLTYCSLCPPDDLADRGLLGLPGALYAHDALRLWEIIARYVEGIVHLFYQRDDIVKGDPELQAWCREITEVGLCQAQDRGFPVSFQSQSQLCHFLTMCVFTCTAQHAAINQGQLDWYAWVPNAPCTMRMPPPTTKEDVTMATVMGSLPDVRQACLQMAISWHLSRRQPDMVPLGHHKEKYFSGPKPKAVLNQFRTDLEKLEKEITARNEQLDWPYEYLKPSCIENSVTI
In short: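 Rate from conjugated diene formation at 234 nm, room temperature (23 °C), stirred 2 mL reactions. 12-hLO (N-terminal His6-tagged, ~40 nM) with arachidonic acid in 25 mM Hepes pH 8, 0.01% Triton X-100. 15-hLO-1 (His6-tagged, ~40 nM) with linoleic acid, 15-hLO-2 (1 µM, SF9-expressed) with arachidonic acid, both in 25 mM Hepes pH 7.5, 0.01% Triton X-100. Rates at various inhibitor concentrations fit to saturation curve for IC50.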

[2] = biological target: T2, Polyunsaturated fatty acid lipoxygenase ALOX15 (Homo sapiens) (UniProt P16050); experiment: Inhibition of human 15-hLO1 at 10 uM by MI assay
T2 sequence (whole entry): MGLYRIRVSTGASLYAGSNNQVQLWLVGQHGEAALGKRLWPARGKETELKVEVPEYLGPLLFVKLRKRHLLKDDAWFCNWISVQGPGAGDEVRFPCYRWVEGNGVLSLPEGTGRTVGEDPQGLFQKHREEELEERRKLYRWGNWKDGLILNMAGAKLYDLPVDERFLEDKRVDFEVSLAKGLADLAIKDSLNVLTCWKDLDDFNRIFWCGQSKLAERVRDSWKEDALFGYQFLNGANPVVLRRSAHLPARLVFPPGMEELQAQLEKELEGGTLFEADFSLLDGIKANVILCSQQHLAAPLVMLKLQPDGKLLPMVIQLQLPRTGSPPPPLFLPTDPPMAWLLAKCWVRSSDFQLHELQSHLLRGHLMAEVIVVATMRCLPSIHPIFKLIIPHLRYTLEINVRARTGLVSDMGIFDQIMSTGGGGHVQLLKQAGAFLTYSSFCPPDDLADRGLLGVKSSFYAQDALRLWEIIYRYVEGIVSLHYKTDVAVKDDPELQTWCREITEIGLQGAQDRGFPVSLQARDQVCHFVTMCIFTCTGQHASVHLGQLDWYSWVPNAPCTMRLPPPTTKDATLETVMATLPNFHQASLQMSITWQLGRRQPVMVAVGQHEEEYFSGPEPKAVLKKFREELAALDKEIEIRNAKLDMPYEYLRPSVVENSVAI
In short: (§1)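 One-point manual continuous assay at 23 °C, stirred, following conjugated diene at 234 nm. 12-hLO (~40 nM, His6-tagged) with arachidonic acid in 25 mM Hepes pH 8, 0.01% Triton X-100. 15-hLO-1 (~40 nM) with linoleic acid in 25 mM Hepes pH 7.5, 0.01% Triton X-100. 10 µM inhibitor.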

[3] = biological target: T2, Polyunsaturated fatty acid lipoxygenase ALOX15 (Homo sapiens); experiment: Inhibition of human 15-hLO1 at 40 uM by HTP assay
In short: (§2)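 384-well xylenol orange endpoint assay. 30 µM substrate (arachidonic acid for 12-hLO in 25 mM Hepes pH 8.0; linoleic acid for 15-hLO-1 in 25 mM HEPES pH 7.5), 0.1% Triton X-100. Inhibitor at 40 µM final from DMSO. Reactions started with ~40 nM enzyme and stopped at ~35% completion with 100 µM xylenol orange and 150 µM ferrous ammonium sulfate in 25 mM H2SO4. Read at 560 nm after 30 min dark shaking. Triplicate, normalised to no-enzyme and DMSO controls.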

[4] = biological target: T3, Polyunsaturated fatty acid lipoxygenase ALOX12 (Homo sapiens) (UniProt P18054); experiment: Inhibition of human 12-hLO at 10 uM by MI assay; in short: as §1
T3 sequence (whole entry): T1 sequence (P18054 whole entry)

[5] = biological target: T3, Polyunsaturated fatty acid lipoxygenase ALOX12 (Homo sapiens); experiment: Inhibition of human 12-hLO at 40 uM by HTP assay; in short: as §2
[6] = biological target: T4, Polyunsaturated fatty acid lipoxygenase ALOX15 (Homo sapiens, UniProt P16050); experiment: Inhibition of human 15-hLO1
T4 sequence (P16050 whole entry): T2 sequence (whole entry)

Homo sapiens = organism: Homo sapiens; experiment: Selectivity for 12-hLO over 15-hLO1
In short: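 Ratio of IC50 for 15-hLO-1 over IC50 for 12-hLO. Both come from the 234 nm conjugated-diene rate assay: 12-hLO with arachidonic acid at pH 8, 15-hLO-1 with linoleic acid at pH 7.5, 0.01% Triton X-100, 23 °C. IC50 taken from saturation-curve fits.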

With `COc1c(O)cc2oc3cc(O)c(CC=C(C)C)c(O)c3c(=O)c2c1CC=C(C)C` [MANGOSTIN] the IC50 [1] was 0.58 µM, the inhibition [2] was 36% and the inhibition [3] was 12%. For the same compound, the inhibition [4] was 100% and the inhibition [5] was 47%.

For `C[C@H](c1nccs1)N(C)C(=O)[C@H](C[C@H](C)C(Cl)(Cl)Cl)NC(=O)C[C@H](C)C(Cl)(Cl)Cl` [NEODYSIDENIN], the IC50 [1] was greater than 100 µM and the Ki [1] was 17 µM.

Compound `O=C(O)c1cc(C(=O)C(=O)c2cc(C(=O)O)c(O)c3ccccc23)c2ccccc2c1O` has an IC50 [1] of 0.15 µM, an inhibition [2] of 0% and an inhibition [3] of 0%. It also gave an inhibition [4] of 88% and an inhibition [5] of 46%.

`Oc1c(Cl)cc(C(c2cc(Cl)c(O)c(Cl)c2)C(c2cc(Cl)c(O)c(Cl)c2)c2cc(Cl)c(O)c(Cl)c2)cc1Cl` was tested, and the IC50 [1] was 0.21 µM, the inhibition [2] was 36% and the inhibition [3] was 37%. The inhibition [4] was 100% and the inhibition [5] was 70%.

With `Oc1cccc2ccc(SSc3ccc4cccc(O)c4n3)nc12` the inhibition [2] was 0%, the inhibition [3] was 39% and the inhibition [4] was 0%. For the same compound, the inhibition [5] was 71%.

Compound `C[C@H](NC(=O)[C@H](C[C@H](C)C(Cl)(Cl)Cl)N(C)C(=O)C[C@H](C)C(Cl)(Cl)Cl)c1nccs1` [DYSIDENIN] has a Ki [1] of 9 µM, a Ki [6] of 8 µM and a Ratio Ki (Homo sapiens) of 1.
